We go through 8 compounds from ChEMBL document CHEMBL2384986, “Re-evolution of the 2-phenylquinolines: ligand-based design, synthesis, and biological evaluation of a potent new class of Staphylococcus aureus NorA efflux pump inhibitors to combat antimicrobial resistance” (J Med Chem, 2013).

Each structure is given as a SMILES string. Activity calls are given as the source filed them. The calls are words filed in the database; no cut-off is given here.

Assay [1] concerns Staphylococcus aureus. As to the kind of experiment: Antibacterial activity against norA-deficient Staphylococcus aureus K1902 assessed as growth inhibition by microdilution method. In kind it is functional. A digest of the protocol:
(§1)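 Broth microdilution MIC determination following CLSI guidelines. Strains: wild-type ATCC 25923 and SA-K1902 (norA−). Intrinsic activity was tested up to a top concentration of 100 μg/mL.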
A general note: Broth dilution looks for growth in wells or tubes with falling amounts of substance.

Assay [2] addresses T1, Quinolone resistance protein NorA (Staphylococcus aureus) (UniProt P0A0J7).
T1 sequence (whole entry): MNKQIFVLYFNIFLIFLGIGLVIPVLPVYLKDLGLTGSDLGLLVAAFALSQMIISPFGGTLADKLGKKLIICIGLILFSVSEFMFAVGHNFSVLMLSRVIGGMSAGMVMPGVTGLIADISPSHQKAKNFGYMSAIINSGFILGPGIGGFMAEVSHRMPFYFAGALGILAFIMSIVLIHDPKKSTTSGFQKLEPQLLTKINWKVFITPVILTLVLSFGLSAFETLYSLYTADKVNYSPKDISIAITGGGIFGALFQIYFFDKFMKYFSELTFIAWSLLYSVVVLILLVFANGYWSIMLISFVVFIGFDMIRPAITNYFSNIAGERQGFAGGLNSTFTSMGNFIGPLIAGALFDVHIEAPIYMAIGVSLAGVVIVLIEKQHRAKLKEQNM
Description: Inhibition of NorA in Staphylococcus aureus K2378 assessed as reduction of ciprofloxacin MIC at 0.78 to 100 ug/mL relative to control. A digest of the protocol:
(§2)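 Ciprofloxacin MIC determined by CLSI broth microdilution, alone and combined with scalar dilutions of freshly prepared test compound; checkerboard combination format. Strains: ATCC 25923 (wild type), SA-1199 (norA wt), SA-1199B (norA overexpressing, GrlA A116E), SA-K2378 (norA on multicopy pCU1) and SA-K1902 (norA-deleted).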

Assay [3] has as its target T1, Quinolone resistance protein NorA (Staphylococcus aureus). Description: Inhibition of NorA in Staphylococcus aureus ATCC 25923 assessed as reduction of ciprofloxacin MIC at 0.78 to 100 ug/mL. A digest of the protocol:
as §2

Assay [4] shares this target. Description: Inhibition of wild type NorA in Staphylococcus aureus 1199 assessed as reduction of ciprofloxacin MIC at 0.78 to 100 ug/mL. A digest of the protocol: as §2
For assay [5], the system named is Staphylococcus aureus. As to the kind of experiment: Antibacterial activity against Staphylococcus aureus K2378 overexpressing norA assessed as growth inhibition by microdilution method. In kind it is functional. A digest of the protocol: (§3)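 Broth microdilution MIC per CLSI guidelines for intrinsic antistaphylococcal activity; highest concentration tested 100 μg/mL. SA-1199 is the norA wild-type parent, SA-1199B overexpresses norA and carries GrlA A116E, and SA-K2378 overexpresses norA from multicopy plasmid pCU1 in the norA-deleted SA-K1902 background.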

Assay [6] has as its system Staphylococcus aureus. As to the kind of experiment: Antibacterial activity against wild type Staphylococcus aureus ATCC 25923 assessed as growth inhibition by microdilution method. Type of assay: functional. An outline of the steps:
as §1

Assay [7] relates to Staphylococcus aureus. As to the kind of experiment: Antibacterial activity against Staphylococcus aureus 1199 harboring wild type norA assessed as growth inhibition by microdilution method.
Assay [8] deals with Staphylococcus aureus. As to the kind of experiment: Antibacterial activity against Staphylococcus aureus 1199B overexpressing NorA and grlA A116E mutant assessed as growth inhibition by microdilution method. Type of assay: functional. A digest of the protocol:
as §3

Assay [9] concerns Staphylococcus aureus. As to the kind of experiment: Reduction of ciprofloxacin MIC in norA-deficient Staphylococcus aureus K1902 at 0.78 to 100 ug/mL. Type of assay: functional, organism-based. An outline of the steps:
as §2

In assay [10] the target is Quinolone resistance protein NorA (Staphylococcus aureus, UniProt P0A0J7). Description: Inhibition of NorA in Staphylococcus aureus 1199B harboring grlA A116E mutant assessed as inhibition of ethidium bromide efflux measured for 5 mins by fluorometric analysis. An outline of the steps:
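Fluorometric EtBr efflux assay in SA-1199B (norA overexpressing, GrlA A116E) over a 5 min time course, compared with no-inhibitor control. Increasing inhibitor concentrations were tested, and IC50 was read by inspection of the dose-response plots. Usually run in duplicate.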

Assay [11] concerns Staphylococcus aureus. As to the kind of experiment: Inhibition of MepA in Staphylococcus aureus K2886 assessed as reduction of ethidium bromide MIC at 0.78 to 100 ug/mL. A digest of the protocol: (§4)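 The strains are norA-deleted S. aureus carrying pALC2073-mepA (K2886) or the empty pALC2073 vector (K2885). Cloned genes are under a xyl/tetO promoter, induced by 0.05 μg/mL tetracycline, which was present in all experiments with these strains. EtBr MICs were determined by CLSI microdilution, with and without test compound.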

For assay [12], the system named is Staphylococcus aureus. As to the kind of experiment: Reduction of ethidium bromide MIC in mepA-deficient Staphylococcus aureus K2885 at 0.78 to 100 ug/mL. In kind it is functional, organism-based. An outline of the steps:
as §4

Assay [13] addresses T1, Quinolone resistance protein NorA (Staphylococcus aureus). As to the kind of experiment: Inhibition of NorA in Staphylococcus aureus 1199B harboring grlA A116E mutant assessed as inhibition of ethidium bromide efflux at 50 uM measured for 5 mins by fluorometric analysis relative to control. A digest of the protocol: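 EtBr loss from SA-1199B (norA overexpressing, GrlA A116E) measured fluorometrically with inhibitor at 50 μM, compared with no-inhibitor control. Read-out is mean total efflux over a 5 min time course, expressed as percent reduction in efflux. Usually run in duplicate.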

The test system of assay [14] is Staphylococcus aureus. As to the kind of experiment: Inhibition of MepA in Staphylococcus aureus K2886 assessed as reduction of ethidium bromide MIC at 0.78 ug/mL relative to control. A digest of the protocol: (§5)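 Ethidium bromide MIC by CLSI microdilution, alone and combined with test compound. Strain SA-K2886 is norA-deleted and carries pALC2073-mepA, with mepA under a xyl/tetO promoter; 0.05 μg/mL tetracycline was included throughout to induce expression.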

Assay [15] has as its target T1, Quinolone resistance protein NorA (Staphylococcus aureus). As to the kind of experiment: Inhibition of NorA in Staphylococcus aureus 1199B harboring grlA A116E mutant assessed as reduction of ciprofloxacin MIC at 3.13 ug/mL relative to control. An outline of the steps:
as §2

The target is the same in assay [16]. As to the kind of experiment: Inhibition of NorA in Staphylococcus aureus K2378 assessed as reduction of ciprofloxacin MIC at 0.78 ug/mL relative to control. A digest of the protocol:
as §2

The subject of assay [17] is Staphylococcus aureus. As to the kind of experiment: Inhibition of MepA in Staphylococcus aureus K2886 assessed as reduction of ethidium bromide MIC at 1.56 ug/mL relative to control. An outline of the steps:
as §5

In general, MIC refers to the lowest concentration found to suppress growth. Usually inhibition stands for the relative decrease from the control value, in per cent. By IC50 is commonly meant the concentration that gives 50% inhibition. As to `COC(=O)[C@H]1[C@H]2C[C@@H]3c4[nH]c5cc(OC)ccc5c4CCN3C[C@H]2C[C@@H](OC(=O)c2cc(OC)c(OC)c(OC)c2)[C@@H]1OC` [RESERPINE], the minimum inhibitory concentration (MIC) is over 100 µg/mL in the assay with Staphylococcus aureus [1]; over 100 µg/mL with Staphylococcus aureus [5]; over 100 µg/mL with Staphylococcus aureus [6]; over 100 µg/mL in the assay on Staphylococcus aureus [7]; over 150 µM in the assay with Staphylococcus aureus [8]. For the same compound, the fold change (FC) in [2] was determined as 4. Moreover, the inhibition result in assay [3] and in assay [4] was “inactive” each time. Also, the outcome with Staphylococcus aureus [9] was inactive. Moreover, the IC50 in assay [10] came out at 9.2 µM.
Turning to `CCCOc1ccc(-c2cc(OCCN(C(C)C)C(C)C)c3ccccc3n2)cc1`, the MIC is 100 µg/mL in the assay on Staphylococcus aureus [1]; over 100 µg/mL in the assay with Staphylococcus aureus [5]; over 100 µg/mL in the assay with Staphylococcus aureus [6]; over 100 µg/mL with Staphylococcus aureus [7]; over 200 µM in the assay on Staphylococcus aureus [8]. Besides, in assay [2], the fold change (FC) came to 4. For the same compound, the inhibition result in assay [3] and in [4] was “inactive” throughout. For the same compound, the inhibition result in the assay with Staphylococcus aureus [11] is “Active”. The result with Staphylococcus aureus [12] and with Staphylococcus aureus [9] was inactive. The inhibition in [13] was found to be 88.2%. Also, the IC50 in assay [10] is 8.3 µM.
As for `O=C(O)c1cn(C2CC2)c2cc(N3CCNCC3)c(F)cc2c1=O` [CIPROFLOXACIN], the MIC in the assay with Staphylococcus aureus [1] stood at 0.63 µg/mL; in the assay with Staphylococcus aureus [5], 2.5 µg/mL; in the assay on Staphylococcus aureus [6], 0.31 µg/mL; in the assay on Staphylococcus aureus [7], 0.63 µg/mL.
For `CCCOc1ccc(-c2cc(OCCN(CC)CC)c3ccccc3n2)cc1`, the MIC in the assay with Staphylococcus aureus [1] is 50 µg/mL; in the assay with Staphylococcus aureus [5] it was 50 µg/mL; with Staphylococcus aureus [6] it was 100 µg/mL; with Staphylococcus aureus [7], over 100 µg/mL; with Staphylococcus aureus [8], over 200 µM. Also, in [2], the fold change (FC) worked out at 4. In addition, the inhibition entry in [3] and in [4] was “inactive” in each case. In the assay with Staphylococcus aureus [9], the result was inactive. For the same compound, in assay [10], the IC50 was 8.9 µM.
As to `CCCOc1ccc(-c2cc(OCCN3CCN(Cc4ccccc4)CC3)c3ccccc3n2)cc1`, the MIC with Staphylococcus aureus [1] was over 100 µg/mL; in the assay on Staphylococcus aureus [5], over 100 µg/mL; in the assay on Staphylococcus aureus [6] it was over 100 µg/mL; in the assay with Staphylococcus aureus [7], over 100 µg/mL; in the assay on Staphylococcus aureus [8], over 200 µM. Further, the fold change (FC) in assay [2] was found to be 4. Further, the inhibition entry in assay [3] and in assay [4] was “inactive” throughout. Besides, the inhibition result with Staphylococcus aureus [11] was “Active”. Besides, the result in the assay on Staphylococcus aureus [12] and in the assay on Staphylococcus aureus [9] was inactive. Further, the inhibition in assay [13] came to 81.2%. Also, the IC50 in assay [10] stood at 3.8 µM.
Turning to `CCCOc1ccc(-c2cc(OCCN3CCCCCC3)c3ccccc3n2)cc1`, the MIC is 50 µg/mL in the assay with Staphylococcus aureus [1]; 50 µg/mL with Staphylococcus aureus [5]; over 100 µg/mL in the assay on Staphylococcus aureus [6]; over 100 µg/mL with Staphylococcus aureus [7]; over 200 µM in the assay with Staphylococcus aureus [8]. The fold change (FC) (in [2]; in the assay with Staphylococcus aureus [14]; in [15]; in assay [16]) was 16 each time. Further, the inhibition entry in [3] and in assay [4] was “inactive” in each case. Also, in the assay on Staphylococcus aureus [11], the inhibition result was “Active”. In addition, the outcome with Staphylococcus aureus [12] and in the assay with Staphylococcus aureus [9] was inactive. Also, the inhibition in assay [13] was found to be 86%. Further, the IC50 in [10] came to 6.4 µM.
With `CCCOc1ccc(-c2cc(OCCCN(C)C)c3ccccc3n2)cc1.Cl`, the MIC is 25 µg/mL with Staphylococcus aureus [1]; 25 µg/mL in the assay on Staphylococcus aureus [5]; over 100 µg/mL in the assay on Staphylococcus aureus [6]; over 100 µg/mL with Staphylococcus aureus [7]; over 200 µM with Staphylococcus aureus [8]. For the same compound, the fold change (FC) in assay [2] stood at 4. The inhibition entry in assay [3] and in assay [4] was “inactive” throughout. For the same compound, in the assay with Staphylococcus aureus [11], the inhibition entry was “Active”. Moreover, the outcome in the assay with Staphylococcus aureus [12] and in the assay with Staphylococcus aureus [9] was inactive. In addition, in assay [13], the inhibition was determined as 90.6%. Besides, in [10], the IC50 is 3.9 µM.
Consider `CCCOc1ccc(-c2cc(OCCN3CCNCC3)c3ccccc3n2)cc1`, for which the MIC in the assay on Staphylococcus aureus [1] was 25 µg/mL; in the assay on Staphylococcus aureus [5] it was 50 µg/mL; with Staphylococcus aureus [6], over 100 µg/mL; in the assay with Staphylococcus aureus [7], over 100 µg/mL; with Staphylococcus aureus [8] it was over 200 µM. Besides, the fold change (FC) in assay [2] turned out to be 4; in the assay on Staphylococcus aureus [17] it was 16; in [15], 16. Moreover, the inhibition entry in assay [3] and in assay [4] was “inactive” in each case. In the assay on Staphylococcus aureus [11], the inhibition entry was “Active”. Further, the outcome with Staphylococcus aureus [12] and in the assay with Staphylococcus aureus [9] was inactive. Also, the inhibition in assay [13] amounted to 93.4%. The IC50 in assay [10] worked out at 8.3 µM.
